Test results published in ChEMBL document CHEMBL4043163, “Methyl propiolate and 3-butynone: Starting points for synthesis of amphiphilic 1,2,3-triazole peptidomimetics for antimicrobial evaluation” (Bioorg Med Chem, 2017).
The source made the active and inactive calls. No cut-off for these calls is given here.

What was measured:
Enterococcus faecalis [1] = test: Antimicrobial activity against Enterococcus faecalis ATCC 29212 assessed as growth inhibition incubated overnight at 37degC by visual and photometry based method; assay type: functional
Staphylococcus aureus [2] = test: Antimicrobial activity against Staphylococcus aureus ATCC 25923 assessed as growth inhibition incubated overnight at 37degC by visual and photometry based method; assay type: functional
Streptococcus agalactiae = test: Antimicrobial activity against Streptococcus agalactiae ATCC 12386 assessed as growth inhibition incubated overnight at 37degC by visual and photometry based method; assay type: functional
Escherichia coli [3] = test: Antimicrobial activity against Escherichia coli ATCC 25922 assessed as growth inhibition incubated overnight at 37degC by visual and photometry based method; assay type: functional
Pseudomonas aeruginosa [4] = test: Antimicrobial activity against Pseudomonas aeruginosa ATCC 27853 assessed as growth inhibition incubated overnight at 37degC by visual and photometry based method; assay type: functional
Staphylococcus aureus [5] = test: Antimicrobial activity against Staphylococcus aureus ATCC 25923 assessed as growth inhibition =<64 ug/ml incubated overnight at 37degC by visual and photometry based method; assay type: functional
HepG2 = test: Cytotoxicity against human HepG2 cells incubated for 24 hrs by CellTiter 96 aqueous one solution reagent based assay; assay type: cell-based; details: HepG2, 24 h
Summary of the method: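 HepG2 seeded 20,000 cells/well overnight, then exposed 24 h to a concentration range in serum-free MEM Earle's (gentamycin, NEAA, pyruvate, alanyl-glutamine); MTS reagent 1 h, absorbance 485 nm; % survival versus medium and Triton X-100 controls; EC50 from four-parameter normalized nonlinear regression.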

[6] = Selectivity index, ratio of EC50 for human HepG2 cells to MIC for Streptococcus agalactiae ATCC 12386; assay type: toxicity; details: read-out: Selectivity Index
Summary of the method: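 Selectivity index computed as HepG2 EC50 (24 h MTS assay) divided by S. agalactiae MIC.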

[7] = tested on: Staphylococcus epidermidis; test: Inhibition of biofilm formation of Staphylococcus epidermidis incubated overnight at 37degC by crystal violet based assay; assay type: functional
[8] = tested on: Staphylococcus epidermidis; test: Inhibition of biofilm formation of Staphylococcus epidermidis at =<64 ug/ml incubated overnight at 37degC by crystal violet based assay; assay type: functional
Enterococcus faecalis [9] = test: Antimicrobial activity against Enterococcus faecalis ATCC 29212 assessed as growth inhibition at =<64 ug/ml incubated overnight at 37degC by visual and photometry based method; assay type: functional
Pseudomonas aeruginosa [10] = test: Antimicrobial activity against Pseudomonas aeruginosa ATCC 27853 assessed as growth inhibition =<64 ug/ml incubated overnight at 37degC by visual and photometry based method; assay type: functional
Escherichia coli [11] = test: Antimicrobial activity against Escherichia coli ATCC 25922 assessed as growth inhibition =<64 ug/ml incubated overnight at 37degC by visual and photometry based method; assay type: functional

GENTAMICIN
MIC (Enterococcus faecalis [1]): 10 µg/mL | MIC (Staphylococcus aureus [2]): 0.13 µg/mL | MIC (Streptococcus agalactiae): 4 µg/mL

CC(C)(C)c1ccc(Cn2cc(C(=O)NCCNC(=N)N)nn2)cc1
MIC (Enterococcus faecalis [1]): inactive | MIC (Staphylococcus aureus [2]): inactive | MIC (Streptococcus agalactiae): inactive | MIC (Escherichia coli [3]): inactive | MIC (Pseudomonas aeruginosa [4]): inactive

CCCCCCCOc1ccc(-n2cc(/C(C)=N/NC(=N)N)nn2)cc1.O=C(O)C(F)(F)F
MIC (Enterococcus faecalis [1]): 32 µg/mL | MIC (Streptococcus agalactiae): 8 µg/mL | MIC (Escherichia coli [3]): 16 µg/mL | MIC (Pseudomonas aeruginosa [4]): 64 µg/mL | growth inhibition (GI) (Staphylococcus aureus [5]): inactive | EC50 (HepG2): 2 µg/mL | selectivity ratio [6]: 0.25 | MIC [7]: 8 µg/mL

CC(C)(C)c1cc(-n2cc(C(=O)NCCN)nn2)cc(C(C)(C)C)c1.Cl
MIC (Enterococcus faecalis [1]): 32 µg/mL | MIC (Staphylococcus aureus [2]): 16 µg/mL | MIC (Streptococcus agalactiae): 16 µg/mL | MIC (Escherichia coli [3]): 16 µg/mL | MIC (Pseudomonas aeruginosa [4]): 32 µg/mL | EC50 (HepG2): 8 µg/mL | selectivity ratio [6]: 0.5 | inhibition [8]: inactive

NCCNC(=O)c1cn(C23CC4CC(CC(C4)C2)C3)nn1
MIC (Enterococcus faecalis [1]): inactive | MIC (Staphylococcus aureus [2]): inactive | MIC (Streptococcus agalactiae): inactive | MIC (Escherichia coli [3]): inactive | MIC (Pseudomonas aeruginosa [4]): inactive

CC(C)(C)c1cc(Cn2cc(C(=O)N3CCNCC3)nn2)cc(C(C)(C)C)c1.Cl
MIC (Staphylococcus aureus [2]): 64 µg/mL | MIC (Streptococcus agalactiae): 64 µg/mL | MIC (Escherichia coli [3]): 64 µg/mL | growth inhibition (GI) (Enterococcus faecalis [9]): inactive | growth inhibition (GI) (Pseudomonas aeruginosa [10]): inactive

C/C(=N\NC(=N)N)c1cn(-c2ccc(OCc3cc(C(C)(C)C)cc(C(C)(C)C)c3)cc2)nn1.Cl
MIC (Enterococcus faecalis [1]): 64 µg/mL | MIC (Streptococcus agalactiae): 0.5 µg/mL | growth inhibition (GI) (Escherichia coli [11]): inactive | growth inhibition (GI) (Pseudomonas aeruginosa [10]): inactive | growth inhibition (GI) (Staphylococcus aureus [5]): inactive | EC50 (HepG2): 1.9 µg/mL | selectivity ratio [6]: 3.86 | MIC [7]: 4 µg/mL

CCCCCCCn1cc(C(=O)N2CCN(C)CC2)nn1
MIC (Enterococcus faecalis [1]): inactive | MIC (Staphylococcus aureus [2]): inactive | MIC (Streptococcus agalactiae): inactive | MIC (Escherichia coli [3]): inactive | MIC (Pseudomonas aeruginosa [4]): inactive

CCCCCCCOc1ccc(-n2cc(C(=O)NCCNC(=N)N)nn2)cc1.Cl
MIC (Enterococcus faecalis [1]): 16 µg/mL | MIC (Staphylococcus aureus [2]): 4 µg/mL | MIC (Streptococcus agalactiae): 8 µg/mL | MIC (Escherichia coli [3]): 8 µg/mL | MIC (Pseudomonas aeruginosa [4]): 8 µg/mL | EC50 (HepG2): 23.8 µg/mL | selectivity ratio [6]: 2.97 | MIC [7]: 4 µg/mL

CC(C)(C)c1cc(COc2ccc(-n3cc(C(=O)NCCNC(=N)N)nn3)cc2)cc(C(C)(C)C)c1.Cl
MIC (Enterococcus faecalis [1]): 16 µg/mL | MIC (Staphylococcus aureus [2]): 8 µg/mL | MIC (Streptococcus agalactiae): 4 µg/mL | growth inhibition (GI) (Escherichia coli [11]): inactive | growth inhibition (GI) (Pseudomonas aeruginosa [10]): inactive | EC50 (HepG2): 16.2 µg/mL | selectivity ratio [6]: 4.04 | MIC [7]: 2 µg/mL

CN1CCN(C(=O)c2cn(Cc3ccc(C(C)(C)C)cc3)nn2)CC1
MIC (Enterococcus faecalis [1]): inactive | MIC (Staphylococcus aureus [2]): inactive | MIC (Streptococcus agalactiae): inactive | MIC (Escherichia coli [3]): inactive | MIC (Pseudomonas aeruginosa [4]): inactive

CCCCCCCn1cc(C(=O)NCCNC(=N)N)nn1
MIC (Enterococcus faecalis [1]): inactive | MIC (Staphylococcus aureus [2]): inactive | MIC (Streptococcus agalactiae): inactive | MIC (Escherichia coli [3]): inactive | MIC (Pseudomonas aeruginosa [4]): inactive

CC(C)(C)c1cc(-n2cc(C(=O)NCCNC(=N)N)nn2)cc(C(C)(C)C)c1.Cl
MIC (Enterococcus faecalis [1]): 16 µg/mL | MIC (Staphylococcus aureus [2]): 8 µg/mL | MIC (Streptococcus agalactiae): 8 µg/mL | MIC (Escherichia coli [3]): 16 µg/mL | MIC (Pseudomonas aeruginosa [4]): 16 µg/mL | EC50 (HepG2): 31.3 µg/mL | selectivity ratio [6]: 3.91 | MIC [7]: 4 µg/mL

CC(C)(C)c1cc(Cn2cc(C(=O)NCCN)nn2)cc(C(C)(C)C)c1.Cl
MIC (Staphylococcus aureus [2]): 64 µg/mL | MIC (Streptococcus agalactiae): 64 µg/mL | MIC (Escherichia coli [3]): 32 µg/mL | MIC (Pseudomonas aeruginosa [4]): 64 µg/mL | growth inhibition (GI) (Enterococcus faecalis [9]): inactive

CN1CCN(C(=O)c2cn(Cc3cc(C(C)(C)C)cc(C(C)(C)C)c3)nn2)CC1
MIC (Enterococcus faecalis [1]): inactive | MIC (Staphylococcus aureus [2]): inactive | MIC (Streptococcus agalactiae): inactive | MIC (Escherichia coli [3]): inactive | MIC (Pseudomonas aeruginosa [4]): inactive

CC(C)(C)c1ccc(Cn2cc(C(=O)N3CCNCC3)nn2)cc1
MIC (Enterococcus faecalis [1]): inactive | MIC (Staphylococcus aureus [2]): inactive | MIC (Streptococcus agalactiae): inactive | MIC (Escherichia coli [3]): inactive | MIC (Pseudomonas aeruginosa [4]): inactive

CCCCCCCOc1ccc(-n2cc(C(=O)NCCN)nn2)cc1.Cl
MIC (Staphylococcus aureus [2]): 4 µg/mL | MIC (Streptococcus agalactiae): 8 µg/mL | MIC (Pseudomonas aeruginosa [4]): 16 µg/mL | growth inhibition (GI) (Enterococcus faecalis [9]): inactive | growth inhibition (GI) (Escherichia coli [11]): inactive | EC50 (HepG2): 3.5 µg/mL | selectivity ratio [6]: 0.44 | MIC [7]: 4 µg/mL

CCCCCCCn1cc(C(=O)N2CCNCC2)nn1
MIC (Enterococcus faecalis [1]): inactive | MIC (Staphylococcus aureus [2]): inactive | MIC (Streptococcus agalactiae): inactive | MIC (Escherichia coli [3]): inactive | MIC (Pseudomonas aeruginosa [4]): inactive

CC(C)(C)c1cc(Cn2cc(C(=O)N3CCN(C(=N)N)CC3)nn2)cc(C(C)(C)C)c1.Cl
MIC (Staphylococcus aureus [2]): 64 µg/mL | MIC (Streptococcus agalactiae): 32 µg/mL | MIC (Pseudomonas aeruginosa [4]): 64 µg/mL | growth inhibition (GI) (Enterococcus faecalis [9]): inactive | growth inhibition (GI) (Escherichia coli [11]): inactive

C/C(=N\NC(=N)N)c1cn(Cc2cc(C(C)(C)C)cc(C(C)(C)C)c2)nn1.Cl
MIC (Enterococcus faecalis [1]): 8 µg/mL | MIC (Staphylococcus aureus [2]): 4 µg/mL | MIC (Streptococcus agalactiae): 4 µg/mL | MIC (Escherichia coli [3]): 8 µg/mL | MIC (Pseudomonas aeruginosa [4]): 8 µg/mL | EC50 (HepG2): 2.3 µg/mL | selectivity ratio [6]: 0.57 | MIC [7]: 4 µg/mL

CCCCCCCn1cc(C(=O)NCCN)nn1
MIC (Enterococcus faecalis [1]): inactive | MIC (Staphylococcus aureus [2]): inactive | MIC (Streptococcus agalactiae): inactive | MIC (Escherichia coli [3]): inactive | MIC (Pseudomonas aeruginosa [4]): inactive

CN1CCN(C(=O)c2cn(C34CC5CC(CC(C5)C3)C4)nn2)CC1
MIC (Enterococcus faecalis [1]): inactive | MIC (Staphylococcus aureus [2]): inactive | MIC (Streptococcus agalactiae): inactive | MIC (Escherichia coli [3]): inactive | MIC (Pseudomonas aeruginosa [4]): inactive

CC(C)(C)c1cc(Cn2cc(C(=O)NCCNC(=N)N)nn2)cc(C(C)(C)C)c1.Cl
MIC (Enterococcus faecalis [1]): 64 µg/mL | MIC (Staphylococcus aureus [2]): 32 µg/mL | MIC (Streptococcus agalactiae): 16 µg/mL | MIC (Escherichia coli [3]): 64 µg/mL | MIC (Pseudomonas aeruginosa [4]): 32 µg/mL

O=C(c1cn(C23CC4CC(CC(C4)C2)C3)nn1)N1CCNCC1
MIC (Enterococcus faecalis [1]): inactive | MIC (Staphylococcus aureus [2]): inactive | MIC (Streptococcus agalactiae): inactive | MIC (Escherichia coli [3]): inactive | MIC (Pseudomonas aeruginosa [4]): inactive

N=C(N)N1CCN(C(=O)c2cn(C34CC5CC(CC(C5)C3)C4)nn2)CC1
MIC (Enterococcus faecalis [1]): inactive | MIC (Staphylococcus aureus [2]): inactive | MIC (Streptococcus agalactiae): inactive | MIC (Escherichia coli [3]): inactive | MIC (Pseudomonas aeruginosa [4]): inactive

CC(C)(C)c1ccc(Cn2cc(C(=O)NCCN)nn2)cc1
MIC (Enterococcus faecalis [1]): inactive | MIC (Staphylococcus aureus [2]): inactive | MIC (Streptococcus agalactiae): inactive | MIC (Escherichia coli [3]): inactive | MIC (Pseudomonas aeruginosa [4]): inactive

CC(C)(C)c1cc(COc2ccc(-n3cc(C(=O)NCCN)nn3)cc2)cc(C(C)(C)C)c1.Cl
MIC (Enterococcus faecalis [1]): 8 µg/mL | MIC (Streptococcus agalactiae): 2 µg/mL | MIC (Pseudomonas aeruginosa [4]): 16 µg/mL | growth inhibition (GI) (Escherichia coli [11]): inactive | growth inhibition (GI) (Staphylococcus aureus [5]): inactive | EC50 (HepG2): 2.9 µg/mL | selectivity ratio [6]: 1.44 | MIC [7]: 8 µg/mL

C/C(=N\NC(=N)N)c1cn(-c2cc(C(C)(C)C)cc(C(C)(C)C)c2)nn1.O=C(O)C(F)(F)F
MIC (Enterococcus faecalis [1]): 4 µg/mL | MIC (Staphylococcus aureus [2]): 4 µg/mL | MIC (Streptococcus agalactiae): 2 µg/mL | MIC (Escherichia coli [3]): 4 µg/mL | MIC (Pseudomonas aeruginosa [4]): 16 µg/mL | EC50 (HepG2): 2.6 µg/mL | selectivity ratio [6]: 1.32 | MIC [7]: 4 µg/mL

CCCCCCCn1cc(C(=O)N2CCN(C(=N)N)CC2)nn1
MIC (Enterococcus faecalis [1]): inactive | MIC (Staphylococcus aureus [2]): inactive | MIC (Streptococcus agalactiae): inactive | MIC (Escherichia coli [3]): inactive | MIC (Pseudomonas aeruginosa [4]): inactive

N=C(N)NCCNC(=O)c1cn(C23CC4CC(CC(C4)C2)C3)nn1
MIC (Enterococcus faecalis [1]): inactive | MIC (Staphylococcus aureus [2]): inactive | MIC (Streptococcus agalactiae): inactive | MIC (Escherichia coli [3]): inactive | MIC (Pseudomonas aeruginosa [4]): inactive
